The test system of assay [1] is HL-60. As to the kind of experiment: Induction of apoptosis in human HL60 cells assessed as dead cells at 0.25 uM after 24 hrs by annexin V-FITC/propidium iodide staining-based flow cytometric analysis (reference value: 0.12%). The assay is classed as functional. A general note: Flow cytometry measures light scatter and fluorescence of single cells or particles in a stream.

Assay [2] concerns the target DNA topoisomerase 2-alpha (Homo sapiens, UniProt P11388). In words: Inhibition of purified human topoisomerase 2 using supercoiled pBR322 DNA as substrate assessed as linear DNA formation at 20 uM incubated for 6 mins by agarose gel electrophoresis. The method, boiled down:
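Human Topo II (6 units) with 0.1 μg supercoiled pBR322 in 50 mM Tris-HCl pH 8.0, 150 mM NaCl, 10 mM MgCl2, 2 mM ATP, 0.5 mM DTT, 30 μg/ml BSA; compounds at 20 μM, etoposide 100 μM. After 6 min at 37 °C, complexes trapped with SDS then EDTA, proteinase K 30 min at 45 °C, heated 72 °C 2 min, run on 1% agarose; linear DNA scored. Antagonism tested by compound pretreatment before etoposide.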

The target in assay [3] is T1, DNA topoisomerase 1 (Homo sapiens) (UniProt P11387).
T1 sequence (whole entry): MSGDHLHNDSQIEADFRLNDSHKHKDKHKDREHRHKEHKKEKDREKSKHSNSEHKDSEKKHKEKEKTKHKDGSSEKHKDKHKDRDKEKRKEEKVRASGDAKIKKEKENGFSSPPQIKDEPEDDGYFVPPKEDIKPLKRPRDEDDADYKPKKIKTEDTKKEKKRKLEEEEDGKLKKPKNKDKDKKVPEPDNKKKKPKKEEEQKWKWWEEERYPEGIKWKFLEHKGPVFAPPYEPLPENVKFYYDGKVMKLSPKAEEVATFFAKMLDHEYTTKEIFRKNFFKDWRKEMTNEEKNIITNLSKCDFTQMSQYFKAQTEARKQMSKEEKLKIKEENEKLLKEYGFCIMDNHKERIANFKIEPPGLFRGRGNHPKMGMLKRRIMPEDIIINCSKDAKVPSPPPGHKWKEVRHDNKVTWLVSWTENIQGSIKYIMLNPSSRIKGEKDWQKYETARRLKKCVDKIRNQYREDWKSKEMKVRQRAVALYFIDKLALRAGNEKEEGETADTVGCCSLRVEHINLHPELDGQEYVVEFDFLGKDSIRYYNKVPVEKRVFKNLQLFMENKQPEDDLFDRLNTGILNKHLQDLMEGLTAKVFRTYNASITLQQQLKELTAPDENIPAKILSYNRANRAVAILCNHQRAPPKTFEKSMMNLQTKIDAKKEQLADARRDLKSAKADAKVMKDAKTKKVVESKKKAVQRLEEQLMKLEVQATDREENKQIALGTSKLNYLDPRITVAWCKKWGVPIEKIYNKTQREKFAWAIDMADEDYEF
In words: Inhibition of recombinant human topoisomerase 1 assessed as interacaltion of pBR322 DNA at 50 uM pre-incubated with DNA followed by incubation with enzyme for 30 mins by agarose gel electrophoresis. The gist of the method:
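Supercoiled pBR322 first relaxed with Topo I in 50 mM Tris-HCl pH 7.5, 50 mM KCl, 10 mM MgCl2, 0.5 mM DTT, 0.1 mM EDTA, 30 μg/ml BSA. 0.1 μg relaxed DNA preincubated with compound 10 min at room temperature, then Topo I (1 unit) added for 30 min at 37 °C; phenol-chloroform extracted, SDS/EDTA stop, 1% agarose 1 h at 90 V; ethidium bromide as intercalator reference.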

For assay [4], the system named is HL-60. As to the kind of experiment: Induction of apoptosis in human HL60 cells assessed as dead cells at 2 uM after 12 hrs by annexin V-FITC/propidium iodide staining-based flow cytometric analysis (reference value: 0.12 to 0.15%). The assay is classed as functional.
The test system of assay [5] is HL-60. In words: Induction of apoptosis in human HL60 cells assessed as early apoptotic cells at 0.5 uM after 12 hrs by annexin V-FITC/propidium iodide staining-based flow cytometric analysis (reference value: 0.38 to 0.55%). It counts as functional. The method, boiled down: (§1)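 HL-60 cells at 5.0 × 10^5 cells/ml treated for 12 h (0.5–2 μM) or 24 h (0.25–1 μM), washed twice in cold PBS, resuspended in binding buffer, stained with annexin V-FITC and propidium iodide for 15 min in the dark, analysed by flow cytometry within 1 h; quadrants define live, early and late apoptotic cells. Three repeats.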

The nature of assay [6]: Antiproliferative activity against human HL60/MX2 cells after 48 hrs by MTT assay. The note with it: HL60/MX2, 48 h. It counts as functional, cell-based. The gist of the method:
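Cells seeded at 5000 per well and left overnight, then exposed to increasing concentrations (0-50 μM) for 48 h. […] HL-60/MX2 is a mitoxantrone-selected HL-60 derivative with reduced Topo IIα/β.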
In general terms: Formazan colour is commonly taken as a measure of viable cells.

In the next assay the test system is HEK293. In words: Cytotoxicity against HEK293 cells after 48 hrs by MTT assay. It counts as cell-based. As to conditions: Homo sapiens, HEK293, 48 h.
Assay [7] addresses T1, DNA topoisomerase 1 (Homo sapiens). As to the kind of experiment: Inhibition of recombinant human topoisomerase 1-mediated relaxation of supercoiled pBR322 DNA at 50 uM incubated for 30 mins by agarose gel electrophoresis. The gist of the method: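 Supercoiled pBR322 relaxed by Topo I with compound, incubated 30 min at 37 °C, stopped with 1% SDS dye, run on 1% agarose 1 h at 90 V in TAE, stained and imaged under UV; camptothecin as reference.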

The test system of assay [8] is HL-60. As to the kind of experiment: Induction of apoptosis in human HL60 cells assessed as late apoptotic cells at 2 uM after 12 hrs by annexin V-FITC/propidium iodide staining-based flow cytometric analysis (reference value: 0.17 to 0.18%). It counts as functional. The method, boiled down:
as §1

Assay [9] has as its system HL-60. As to the kind of experiment: Induction of apoptosis in human HL60 cells assessed as early apoptotic cells at 0.25 uM after 24 hrs by annexin V-FITC/propidium iodide staining-based flow cytometric analysis (reference value: 0.5%). The assay is classed as functional. The gist of the method: as §1
Assay [10] concerns HL-60. As to the kind of experiment: Induction of apoptosis in human HL60 cells assessed as early apoptotic cells at 0.5 uM after 24 hrs by annexin V-FITC/propidium iodide staining-based flow cytometric analysis (reference value: 0.5%). It counts as functional. The method, boiled down: as §1
The subject of assay [11] is HL-60. In words: Induction of apoptosis in human HL60 cells assessed as dead cells at 0.5 uM after 12 hrs by annexin V-FITC/propidium iodide staining-based flow cytometric analysis (reference value: 0.12 to 0.15%). It counts as functional.
The subject of assay [12] is HL-60. In words: Induction of apoptosis in human HL60 cells assessed as viable cells at 0.5 uM after 12 hrs by annexin V-FITC/propidium iodide staining-based flow cytometric analysis (reference value: 99.12 to 99.33%). The assay is classed as functional. As to conditions: HL-60, 12 h, read-out: Activity. The gist of the method: as §1
The subject of assay [13] is HL-60. As to the kind of experiment: Induction of apoptosis in human HL60 cells assessed as late apoptotic cells at 1 uM after 12 hrs by annexin V-FITC/propidium iodide staining-based flow cytometric analysis (reference value: 0.17 to 0.18%). The assay is classed as functional. The method, boiled down:
as §1

Assay [14] concerns HL-60. As to the kind of experiment: Induction of apoptosis in human HL60 cells assessed as viable cells at 1 uM after 24 hrs by annexin V-FITC/propidium iodide staining-based flow cytometric analysis (reference value: 97.75%). The assay is classed as functional. The note with it: HL-60, 24 h, read-out: Activity. The method, boiled down: as §1

Usually IC50 stands for the concentration needed to halve the response being measured. A low value points to greater potency.

SMILES strings stand for the structures. Calls of active or inactive are those of the source. The calls are words filed in the database; no cut-off is given here.

Sequence of DNA topoisomerase 2-alpha (P11388 whole entry): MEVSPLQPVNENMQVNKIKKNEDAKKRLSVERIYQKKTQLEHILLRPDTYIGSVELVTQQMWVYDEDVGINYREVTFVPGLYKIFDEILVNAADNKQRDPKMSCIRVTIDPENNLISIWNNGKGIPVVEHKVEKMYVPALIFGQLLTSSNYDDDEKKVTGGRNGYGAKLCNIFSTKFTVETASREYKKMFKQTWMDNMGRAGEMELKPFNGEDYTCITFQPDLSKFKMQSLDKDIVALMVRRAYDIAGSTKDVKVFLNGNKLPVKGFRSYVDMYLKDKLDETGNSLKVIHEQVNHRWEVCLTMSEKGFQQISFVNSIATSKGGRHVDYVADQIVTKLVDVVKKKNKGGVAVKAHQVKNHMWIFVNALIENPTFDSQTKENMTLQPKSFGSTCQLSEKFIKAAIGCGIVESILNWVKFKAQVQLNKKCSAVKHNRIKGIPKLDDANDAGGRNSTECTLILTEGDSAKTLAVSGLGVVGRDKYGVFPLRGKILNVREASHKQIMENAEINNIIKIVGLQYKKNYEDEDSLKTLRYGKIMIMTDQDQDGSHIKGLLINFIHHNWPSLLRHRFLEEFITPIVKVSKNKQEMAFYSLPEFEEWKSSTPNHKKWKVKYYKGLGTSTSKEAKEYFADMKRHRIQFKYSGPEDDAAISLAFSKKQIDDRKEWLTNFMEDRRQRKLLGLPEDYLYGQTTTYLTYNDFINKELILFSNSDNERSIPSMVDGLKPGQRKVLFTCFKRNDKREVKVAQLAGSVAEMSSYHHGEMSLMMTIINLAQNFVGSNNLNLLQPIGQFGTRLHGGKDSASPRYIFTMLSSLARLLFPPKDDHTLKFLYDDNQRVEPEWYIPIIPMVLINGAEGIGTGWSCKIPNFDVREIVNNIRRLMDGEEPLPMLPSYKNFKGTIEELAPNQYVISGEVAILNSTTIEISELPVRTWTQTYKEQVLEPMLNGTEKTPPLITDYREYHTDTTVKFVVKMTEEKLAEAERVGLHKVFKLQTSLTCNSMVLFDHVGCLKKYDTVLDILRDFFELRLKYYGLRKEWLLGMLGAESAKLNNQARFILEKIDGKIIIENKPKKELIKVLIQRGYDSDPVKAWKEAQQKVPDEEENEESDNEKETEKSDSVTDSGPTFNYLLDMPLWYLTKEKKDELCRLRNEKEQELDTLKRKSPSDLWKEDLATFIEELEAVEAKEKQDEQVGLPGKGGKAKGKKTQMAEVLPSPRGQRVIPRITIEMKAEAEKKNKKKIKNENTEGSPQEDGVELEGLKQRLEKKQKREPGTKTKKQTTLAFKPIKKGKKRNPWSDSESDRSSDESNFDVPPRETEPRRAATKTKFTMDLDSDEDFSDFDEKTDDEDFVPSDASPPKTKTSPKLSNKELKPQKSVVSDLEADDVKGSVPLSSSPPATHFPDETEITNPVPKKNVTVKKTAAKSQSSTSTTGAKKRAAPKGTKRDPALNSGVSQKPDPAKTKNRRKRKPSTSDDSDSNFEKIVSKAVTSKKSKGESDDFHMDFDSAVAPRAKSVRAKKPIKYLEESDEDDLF

With `CN(C)CCCCn1c(N)c(-c2nc3ccccc3[nH]2)c2nc(C#N)c(C#N)nc21`, the Activity with HL-60 [1] was 0.03%; in the assay on HL-60 [4], 1.96%; in the assay on HL-60 [5], 0.46%; in the assay on HL-60 [8], 64.15%; in the assay on HL-60 [9], 0.54%; in the assay with HL-60 [10] it was 4.45%. Also, the Activity in the assay on HL-60 [11] is listed as 0.05%; in the assay with HL-60 [13], 0.39%. Moreover, the inhibition result in [2], in [3] and in assay [7] was “inactive” each time. Moreover, the IC50 stood at 1.78 µM in assay [6] and 4.16 µM in the assay with HEK293. For the same compound, the viability at 0.5 µM in the assay with HL-60 [12] is 99.3%. Moreover, the viability at 1 µM in the assay with HL-60 [14] was 0.65%.

For the compound `CCN(CC)CCCCn1c(N)c(-c2nc3ccccc3[nH]2)c2nc(C#N)c(C#N)nc21`, the Activity in the assay on HL-60 [1] was 0.07%; in the assay with HL-60 [4], 1.36%; with HL-60 [5] it was 0.35%; in the assay with HL-60 [8] it was 46.73%; in the assay on HL-60 [9] it was 0.35%; in the assay with HL-60 [10], 3.24%. Further, the Activity in the assay with HL-60 [11] came to 0.1%; in the assay on HL-60 [13] it was 1.19%. Also, the inhibition entry in [2], in [3] and in assay [7] was “inactive” in each case. For the same compound, the 50% inhibitory concentration (IC50) is 1.55 µM in assay [6] and 5.37 µM in the assay on HEK293. Besides, the viability at 0.5 µM in the assay with HL-60 [12] worked out at 99.3%. Also, the viability at 1 µM with HL-60 [14] came out at 32.9%.

Source of the values: ChEMBL document CHEMBL3758120, “Synthesis and Mechanism Studies of 1,3-Benzoazolyl Substituted Pyrrolo[2,3-b]pyrazine Derivatives as Nonintercalative Topoisomerase II Catalytic Inhibitors” (J Med Chem, 2016).
